For one molecule, inhibition and apoptosis rate results are on record in PMC9123937 (International Journal of Nanomedicine, 2022).

For test [1], the system named is MHCC-97H cells. Kind of test: Cytotoxicity study. Conditions: Homo sapiens, MHCC97H, 96 h, read-out: 96-hour inhibition rate. The test is classed as cell-based. In a few lines: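 MHCC-97H cells seeded at 3×10^3 cells/well in 96-well plates and cultured 24 h. Test compound added at final 0, 6.25, 12.5, 25, 50 or 100 μg/mL for 24, 48, 72 or 96 h at 37°C, with 0.1% DMSO as negative control. MTT (5 mg/mL stock) added for 3.5 h at 37°C, formazan dissolved in DMSO, absorbance read at 490 nm.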

Test [2] has as its system MHCC-97H cells. In words: Apoptosis assay. The test is classed as cell-based, human. Conditions: 24 h. In a few lines: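 MHCC-97H cells (high-glucose DMEM, 10% FBS, 37°C, 5% CO2) seeded at 2×10^5 cells/well in 6-well plates and cultured 24 h. Test compound added at 5, 10 or 20 μmol/L for a further 24 h, with 0.1% DMSO and medium controls. Harvested cells stained with Annexin V-FITC and PI for 15 min in the dark in binding buffer, then analysed by flow cytometry.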

Molecules are shown by their SMILES.

In general, inhibition refers to the change of the read-out against control, counted positive when it falls. As to `COc1cc(/C=C/C(=O)CC(=O)/C=C/c2ccc(O)c(OC)c2)ccc1O` [CU, curcumin], the inhibition at 100 µg/mL with MHCC-97H cells [1] amounted to 68.2 ± 1.19%. For the same molecule, the apoptosis rate is given as 17.29 ± 0.66% in the test with MHCC-97H cells [2] (5 μmol/L), 25.74 ± 0.61% in the test on MHCC-97H cells [2] (10 μmol/L) and 33.11 ± 1.00% with MHCC-97H cells [2] (20 μmol/L).
